Measurements gathered from unrelated publications.
Compare with care: the assays were run in different laboratories.
Target: Ephrin type-B receptor 2 (EPHB2, Homo sapiens, UniProt P29323)
One construct used (P29323 19-1055): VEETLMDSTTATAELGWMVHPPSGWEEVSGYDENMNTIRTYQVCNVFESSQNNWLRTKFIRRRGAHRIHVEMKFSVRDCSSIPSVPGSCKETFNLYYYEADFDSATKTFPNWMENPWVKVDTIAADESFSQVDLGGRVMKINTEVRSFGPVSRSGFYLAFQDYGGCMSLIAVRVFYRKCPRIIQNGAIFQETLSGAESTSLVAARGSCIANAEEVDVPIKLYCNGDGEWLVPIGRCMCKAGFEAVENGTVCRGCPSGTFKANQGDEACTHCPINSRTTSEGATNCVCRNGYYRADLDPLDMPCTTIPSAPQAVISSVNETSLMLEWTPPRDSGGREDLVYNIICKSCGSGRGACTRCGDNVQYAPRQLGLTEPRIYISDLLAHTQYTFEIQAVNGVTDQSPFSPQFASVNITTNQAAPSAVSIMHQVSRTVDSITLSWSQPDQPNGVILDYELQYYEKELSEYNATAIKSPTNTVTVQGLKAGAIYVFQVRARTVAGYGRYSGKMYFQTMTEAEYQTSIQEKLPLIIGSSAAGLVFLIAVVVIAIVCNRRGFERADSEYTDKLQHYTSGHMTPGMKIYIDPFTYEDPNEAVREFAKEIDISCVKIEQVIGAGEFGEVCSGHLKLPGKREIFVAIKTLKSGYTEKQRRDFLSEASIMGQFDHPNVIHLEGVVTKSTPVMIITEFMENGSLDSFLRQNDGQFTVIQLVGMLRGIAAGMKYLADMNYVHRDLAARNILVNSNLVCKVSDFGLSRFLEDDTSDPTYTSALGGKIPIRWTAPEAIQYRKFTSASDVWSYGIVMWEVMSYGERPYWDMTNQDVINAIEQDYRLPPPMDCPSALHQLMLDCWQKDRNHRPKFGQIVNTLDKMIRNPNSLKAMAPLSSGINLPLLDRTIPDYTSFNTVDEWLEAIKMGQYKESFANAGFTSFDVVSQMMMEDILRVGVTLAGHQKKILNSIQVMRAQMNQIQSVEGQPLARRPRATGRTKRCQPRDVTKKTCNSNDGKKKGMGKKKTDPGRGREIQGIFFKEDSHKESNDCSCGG

`Cc1cc(NC(=O)c2cccc3cc(-c4cccc5[nH]nc(N)c45)ccc23)ccc1F` gave an activity vs control of 102% (enzyme activity, inhibitor; 0.1 µM).
`C[C@H](c1ccnc(Nc2nc3ccc(-c4cc(N(C)C)ncn4)cc3[nH]2)c1)N1CCN(C(=O)CC(F)(F)F)CC1` gave a remaining binding of 93% (cell-free assay, competition with immobilised ligand; 0.1 µM).
`CN(C)c1ccc(C=C2C(=O)Nc3ccccc32)cc1` has a remaining signal of 86.5% (cell-free assay; 0.5 µM).
With `Cc1ccc(Nc2nccc(N(C)c3ccc4c(C)n(C)nc4c3)n2)cc1S(N)(=O)=O` the inhibition was 7% (enzyme activity, inhibitor; 0.3 µM).
With `Cc1ccc(NC(=O)c2ccc(C)c(C(F)(F)F)c2)cc1C#Cc1nn(C2CCC(O)CC2)c2ncnc(N)c12` (centres unmarked) the remaining signal was -1% (cell-free assay; 10 µM).
For `CN(C)c1ncnc(-c2ccc3nc(Nc4cc(CN5CCN(C(=O)CC(F)(F)F)CC5)ccn4)[nH]c3c2)c1Cl`, the remaining binding was 100% (cell-free assay, competition with immobilised ligand; 1 µM).
`Cc1ccc(C(=O)Nc2ccc(CN3CCN(C)CC3)c(C(F)(F)F)c2)cc1C#Cc1cnc2cccnn12` gave a remaining signal of 49% (cell-free assay; 23.5 nM).
For `CSc1cccnc1N1CCN(Cc2nc3ccccc3[nH]2)CC1`, the remaining binding was 99% (cell-free assay, competition with immobilised ligand; 1 µM).
`COc1cc2ncnc(Nc3ccc(F)c(Cl)c3)c2cc1OCCCN1CCOCC1` has a remaining signal of 87.7% (cell-free assay; 0.5 µM).
The remaining binding of `O=C(Nc1cccnn1)N1CCC(=Cc2cccc(Oc3ccc(C(F)(F)F)cn3)c2)CC1` is reported as 100% (cell-free assay, competition with immobilised ligand; 1 µM).
For `CNC(=O)c1cc(Oc2ccc(NC(=O)Nc3ccc(Cl)c(C(F)(F)F)c3)cc2)ccn1`, the inhibition was 95% (enzyme activity, inhibitor; 10 µM).
`Cc1ccc(NC(=O)c2ccc(CN3CCN(C)CC3)cc2)cc1Nc1nc(-c2cccnc2)cs1` has a remaining signal of 95.3% (cell-free assay; 0.5 µM).
With `CC(C)(O)[C@H]1CC[C@H](Nc2ccc3ncc(-c4cccc(C(F)(F)F)c4)n3n2)CC1` the remaining activity was 93.5% (enzyme activity, inhibitor; 1 µM).
With `Nc1ncnc2occ(-c3ccc(NC(=O)Nc4cc(C(F)(F)F)ccc4F)cc3)c12` the remaining signal was 0% (cell-free assay; 20 µM).
`O=C1NC(=O)c2cc(Nc3ccc(F)cc3)c(Nc3ccc(F)cc3)cc21` has a remaining signal of 89.3% (cell-free assay; 0.5 µM).
With `O=C(NS(=O)(=O)c1ccc(NCC2CCOCC2)c([N+](=O)[O-])c1)c1ccc(N2CCN(Cc3ccc(C(F)(F)F)cc3-c3ccc(Cl)cc3)CC2)cc1Oc1cnc2[nH]ccc2c1` the remaining binding was 100% (cell-free assay, competition with immobilised ligand; 1 µM).
`CCN(CC)CCNC(=O)c1c(C)[nH]c(/C=C2\C(=O)Nc3ccc(F)cc32)c1C` gave an inhibition of 90% (enzyme activity, inhibitor; 10 µM).
For `CN(C)C1CCN(CC#Cc2nn(C3CCCC3)c3nc(NCc4ccccc4)ncc23)C1` (centres unmarked), the inhibition was 3% (enzyme activity, inhibitor, FRET; 0.1 µM).
`CC(=O)c1c(NS(C)(=O)=O)c2cc(-c3ccc(Cl)cc3)c(-c3ccc(Cl)cc3Cl)nc2n(C)c1=O` gave a remaining binding of 100% (cell-free assay, competition with immobilised ligand; 1 µM).
For `COc1cc(Cl)c(C(=O)N[C@@H](CN[C@H]2CC[C@@H](N)CC2)Cc2ccc(C#N)cc2)cc1-c1ccc(CN[C@H](C)c2ccc(C)cc2)o1`, the remaining activity was 123% (enzyme activity, inhibitor; 1 µM).
For `COc1cc(Nc2cnc(C#N)c(O[C@H](C)CN(C)C)n2)ncc1-c1cnn(C)c1`, the remaining activity was 110% (enzyme activity, inhibitor, radiometric; 1 µM).
For `CN(C(=O)c1ccccc1)c1cc(N(C)c2ccc3c(c2)CCc2ccc(C(=O)NCCN4CCOCC4)cc2C3=O)ccc1F`, the remaining binding was 82% (cell-free assay, competition with immobilised ligand; 1 µM).
With `FC(F)c1nc2ccccc2n1-c1nc(N2CCOCC2)nc(N2CCOCC2)n1` the remaining activity was 106% (enzyme activity, inhibitor; 10 µM).
The inhibition of `COc1cc2ncnc(Nc3ccc(Oc4ccccc4)cc3C)c2cc1OC` is reported as 25% (enzyme activity, inhibitor; 1 µM).
For `O=C(Nc1cnn(-c2csc(C(=O)NC3COC3)c2)c1)Nc1ccccc1Cl`, the remaining activity was 101% (enzyme activity, inhibitor; 5 µM).
For `CC(C)(C)c1nc2c(s1)c1nc(N)ncc1c1ccc(NS(=O)(=O)c3c(F)cccc3F)c(F)c12`, the remaining activity was 91% (enzyme activity, inhibitor, radiometric; 1 µM).
The remaining activity of `Cn1c(=O)n(-c2ccc(C(C)(C)C#N)cc2)c2c3cc(-c4cnc5ccccc5c4)ccc3ncc21` is reported as 77% (enzyme activity, inhibitor; 10 µM).
With `CCC(=O)N[C@@H]1CC[C@H](C(=O)N(C)c2ccc(-c3nc4ccccc4o3)cc2)C1` the remaining binding was 82% (cell-free assay, competition with immobilised ligand; 1 µM).
With `CCCCNc1ncc2c(-c3ccc(F)cc3)nn(C[C@H]3CC[C@H](N)CC3)c2n1` the inhibition was 94.8% (target engagement in cells, inhibitor, chemoproteomics; 20 mM).
